# Source: PubChem
# This is a sample that favours compounds with a hit; in the whole collection about 11% have one here.
# mHtt clearance = mutant huntingtin protein clearance; HeLa Exon1htt(103Q)mCFP, aggregate imaging; zero = plate's median compound well; inhibition, % at 1.5 µM; 47,000 tested, 0.42% active;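 active = inhibition of aggregate fluorescence above about 70%, also judged a hit by eye on the cell image, limit read from the data, passing the limit was not always enough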;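 note: cells exposed to compound for three days before fixation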
# M1 antag = M1 muscarinic receptor (rat) antagonism. B-score at 10 µM. 64,000 tested, 3.4% active. CHO-M1 cells, Fluo-4 calcium, ACh EC80 antagonist mode; hits give low values;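 active = calcium fluorescence response, raw or row-and-column corrected B-score, differing from the plate sample mean either way at a set confidence level, mostly lower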
# RORa activator = activates the human nuclear receptor RORA; CHO-K1 Gal4-RORA LBD luciferase reporter, luminescence; percent increase over mock-subtracted basal signal; activation, % at 10 µM; 65,000 tested, 1.5% active;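 active = activation above the mean of all tested compounds plus 3 SD, cut at about 49% in these data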
# D1 mod = allosteric modulators of human D1 dopamine receptor | HEK293 D1, CRE-luciferase, dopamine EC30 potentiation; actives deviate in either direction | B-score at 10 µM | 58,000 tested, 5.9% active;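 active = luminescence count or its row- and column-corrected plate score outside the 99.7% band of the plate's sample wells, on either side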
# Target sequence (P21728 whole entry, looked up): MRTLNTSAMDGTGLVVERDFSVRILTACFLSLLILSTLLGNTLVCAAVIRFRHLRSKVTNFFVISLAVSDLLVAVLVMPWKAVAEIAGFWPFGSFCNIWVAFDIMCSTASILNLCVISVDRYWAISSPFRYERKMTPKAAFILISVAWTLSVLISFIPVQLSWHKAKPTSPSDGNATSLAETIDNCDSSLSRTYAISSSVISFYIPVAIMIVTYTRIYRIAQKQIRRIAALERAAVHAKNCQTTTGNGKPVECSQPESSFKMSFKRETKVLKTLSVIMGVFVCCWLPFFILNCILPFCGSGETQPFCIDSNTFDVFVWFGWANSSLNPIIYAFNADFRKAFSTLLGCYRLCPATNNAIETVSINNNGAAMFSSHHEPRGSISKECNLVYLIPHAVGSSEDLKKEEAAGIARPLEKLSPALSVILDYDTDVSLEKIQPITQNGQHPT
# M1 agonist = M1 muscarinic receptor agonism | CHO-M1 cells, Fluo-4 calcium fluorescence, agonist mode; hits give high values | B-score at 10 µM | 64,000 tested, 3% active;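 active = fluorescence rise, raw or as B-score row- and column-corrected plate score, outside the 99.7% band of its plate's samples, either direction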
# SF1 activator = SF-1 (human) activation | CHO-K1 Gal4-SF-1 LBD luciferase reporter; % increase over DMSO SF-1-specific signal | activation, % at 10 µM | 65,000 tested, 1.9% active | AID 522;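 active = activation above the mean activation of all tested compounds plus 3 SD, cut at about 50% in these data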
#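 Test system: transient Gal4-SF-1 LBD reporter, CHO-K1; Amount: 4,000 CHO-K1 cells per well; Doses: 10 µM only; Timing: compound exposure 20 h at 37 °C; Signal: luciferase light emission; Read-out basis: percent activation relative to DMSO median and mock-transfected background; Control set: DMSO negative control and −SF1 background wells; Replicates: one test per compound.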
# Hits are given with their value; n = inactive; x = no result shown.
SMILES,mHtt clearance,M1 antag,RORa activator,D1 mod,M1 agonist,SF1 activator
Cc1ccc(-n2c(SCC(=O)Nc3ccc4c(c3)OCCO4)nnc2-c2ccco2)cc1,72.5,n,n,n,n,n
O=C(NCc1ccco1)c1ccc2ccccc2c1,x,n,67.5,n,n,n
O=C(COc1ncnc2ccccc12)c1ccc2c(c1)OCCO2,n,n,n,n,n,58.5
CCc1nc(N)c(C#N)c(-c2cccn2C)c1C,x,n,n,n,n,n
Nc1ccc2oc(-c3ccccn3)nc2c1,n,n,n,n,n,n
Cc1nc2c(sc3nc4c(cc32)COC(C)(C)C4)c(=O)n1CC(=O)NCc1ccco1,x,n,101.0,n,n,133.7
COC(=O)c1ccccc1NC(=O)Cn1c(SC)c(F)cnc1=O,n,0.997,n,n,n,n
O=C(Cn1cc2c(n1)CCCCC2)Nc1ccc(F)cc1F,x,n,n,n,n,n
CCOc1ccccc1NC(=O)N1CCCC1C(=O)Nc1ccc(-n2cnnn2)c(C)c1 (configuration not stated),x,n,n,n,n,n
CC(C)(C)C(=O)NCCN1CCN(C(=O)C(C)(C)C)CC1,n,x,x,x,x,x
O=c1oc2ccccc2n1CCCCCn1c(=O)oc2ccccc21,n,n,n,n,n,n
COC(=O)c1ccc(C2CC(=O)NC3=C2C(=O)CCC3)cc1 (configuration not stated),n,n,n,n,n,n
Cc1sc2nc(SCC(=O)NCc3ccco3)n(C)c(=O)c2c1C,x,n,n,-2.59,n,n
Cc1ccc(C)c(Cn2cnc3c(cnn3C(C)(C)C)c2=O)c1,x,x,n,-2.6,x,n
COc1cc(NC(=O)CN2C(=O)c3ccccc3S2(=O)=O)c(OC)cc1Cl,n,n,n,n,n,n
CC(Sc1ccccn1)C(=O)Nc1ccccc1 (configuration not stated),n,n,n,n,n,57.1
CC(=O)c1c(N)c(C#N)c(C)n1-c1ccc(Br)cc1,n,n,n,x,n,n
COc1ccc(S(=O)(=O)N2CCCC(C(=O)O)C2)cc1 (configuration not stated),x,n,x,-2.62,n,x
O=C(NCc1ccco1)C(c1ccco1)N(Cc1cccs1)C(=O)Cn1nnc2ccccc21 (configuration not stated),83.3,x,x,x,x,x
Cc1cc(C)c2cc(CN(CCN3CCCC3)C(=O)Nc3ccc(F)cc3)c(=O)[nH]c2c1,x,n,n,-3.1,n,n
Cc1c(C(=O)OCCOc2ccccc2)[nH]c2c1C(=O)CCC2,x,n,n,-3.78,n,n
Cn1c(SCc2ccccc2)nnc1-c1cccs1,n,n,50,n,n,57
COc1ccccc1NC(=O)CN(Cc1ccco1)C(=O)c1cccs1,n,n,n,n,n,n
Clc1ccccc1CSc1ncccn1,n,n,n,n,n,n
O=C(Oc1ccc(-c2ccccc2)cc1)N1CCOCC1,x,n,60.6,n,n,n
SMILES,mHtt clearance,M1 antag,RORa activator,D1 mod,M1 agonist,SF1 activator
O=C(NCc1cccnc1)c1cccc(Cl)c1,n,n,n,n,n,n
COCCn1c(C)nc2oc3ccc(Br)cc3c(=O)c2c1=O,n,1.86,n,n,n,n
CC(C)Cc1nc(N2CCOCC2)c(C#N)c2c1COC(C)(C)C2,n,n,n,x,n,n
Cc1csc2nc(CNC(=O)c3ccco3)cn12,n,n,n,n,n,51.8
Nc1ccc(-c2nc3ccc(N)cc3o2)cc1,x,n,n,-3.1,n,n
Cn1c(SCc2ccc(F)cc2)nnc1-c1cccs1,x,n,n,n,n,51
Cc1ccc2c(c1)c1ncnc(N3CCC4(CC3)OCCO4)c1n2C,n,n,62.1,n,n,67.3
Cn1c(SCc2ccc(F)cc2)nnc1-c1ccccn1,x,n,n,n,n,64
COc1ccc(C2(C(=O)NC(C)C)CCCC2)cc1OC,n,n,n,n,n,n
COc1ccc(/C=N\n2nnc3ccccc32)cc1,x,n,n,-3.9,n,n
O=C(NCc1ccco1)c1cc(-c2cccs2)on1,n,n,67.4,n,n,n
COc1ccc(Cn2c(CCC(=O)NCc3ccco3)nc3cccnc32)cc1,n,n,n,n,n,n
CCCC(=O)Nc1ccc(NC(=O)Cc2ccccc2)cn1,x,n,n,n,n,n
COc1ccc(NS(=O)(=O)c2ccc(SC)cc2)cc1,86.2,n,n,n,n,n
COc1c2c(nc3ccccc13)OC(C(C)(O)CO)C2 (configuration not stated),n,x,x,x,x,x
Cc1nc2sc3c(NCc4ccco4)ncnc3c2c2c1COC(C)(C)C2,n,n,n,x,n,n
Cc1nn(-c2ccc(F)cc2F)c2c1-c1nc(N3CCCC3)ncc1CC2,n,n,n,-5.94,n,n
CCOC(=O)N1CCC(N2Cc3cccc(C(=O)NCc4ccc5c(c4)OCO5)c3C2=O)CC1,x,x,n,n,x,n
COc1ccc(CNc2nc3nc(C)c(Cl)c(C)n3n2)cc1OC,n,n,n,6.2,n,n
CCOC(=O)c1cnc2c(C(=O)OC)cccc2c1NCc1ccco1,n,n,n,n,n,n
Cn1c(Cl)cnc1C1CC(=O)c2cc(Cl)ccc2O1 (configuration not stated),n,n,n,n,n,n
COc1cc2cc3c(N)c(C(=O)NCc4ccco4)sc3nc2cc1OC,n,n,80.4,n,n,n
Nn1c(SCC(=O)Nc2ccc(F)cc2F)nnc1-c1cccnc1,x,n,n,n,n,57
Cc1ccc2nc(-c3cc(N)cc(N)c3)oc2c1,n,x,x,x,x,x
O=C1CCCCCN1Cc1nnc(SCc2nc3ccccc3s2)n1-c1ccccn1,x,n,60.7,n,n,78.7
SMILES,mHtt clearance,M1 antag,RORa activator,D1 mod,M1 agonist,SF1 activator
CC1CCCN(S(=O)(=O)c2ccc3c(c2)CCN3C(=O)C2CCC2)C1 (configuration not stated),x,n,n,-4.08,n,n
Cc1cc(C)c2nc(N3CCN(C)CC3)c(C#N)cc2c1,n,n,n,n,n,n
C=CCN=C(C)C1=C(O)CCC1=O,76.7,n,n,n,n,n
CCOc1ccc(NC(=O)C(C)SC(N)=O)cc1 (configuration not stated),n,n,n,-2.64,n,n
CCN(CC)c1ccc(NC(=O)c2cccc(C)c2OC)c(C)c1,x,n,72.8,n,n,65.6
COc1ccc(S(=O)(=O)N(n2c(C)nnc2-n2nc(C)cc2C)S(=O)(=O)c2ccc(OC)cc2)cc1,n,x,x,x,x,x
CCOc1ccc(-c2nnn(CC(=O)Nc3cccc(OC)c3)n2)cc1OCC,x,n,n,13,n,n
O=C(CSc1nc(N2CCCCC2)nc(N2CCCCC2)n1)NC1CCCCC1,n,n,n,n,n,n
COc1ccc(Cn2c(C3CC3)nc3ccc(NC(=O)C4CC4)cc3c2=O)cc1,x,n,n,n,n,162.5
